Activity calls are given as the source filed them. The rule behind the calls is not given here.
Tests used:
[1] = Cytotoxicity against human […] cells at 10 uM after 24 hrs by MTT assay; type: cell-based
Beta-secretase 1 [2] = target: T1, Beta-secretase 1 (Homo sapiens, UniProt P56817); assay: Inhibition of human BACE1 (1 to 460 residues) using APP-based peptide as substrate at 10 uM incubated for 60 mins by FRET analysis
How it was run: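 Measured by FRET. Test compounds were screened at one fixed concentration and reported as percent inhibition, given as mean ± SD of triplicate experiments performed independently.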

Beta-secretase 1 [3] = target: T1, Beta-secretase 1; assay: Inhibition of human BACE1 (1 to 460 residues) using APP-based peptide as substrate incubated for 60 mins by FRET analysis

T1 sequence (P56817 whole entry, the tested form may be a part): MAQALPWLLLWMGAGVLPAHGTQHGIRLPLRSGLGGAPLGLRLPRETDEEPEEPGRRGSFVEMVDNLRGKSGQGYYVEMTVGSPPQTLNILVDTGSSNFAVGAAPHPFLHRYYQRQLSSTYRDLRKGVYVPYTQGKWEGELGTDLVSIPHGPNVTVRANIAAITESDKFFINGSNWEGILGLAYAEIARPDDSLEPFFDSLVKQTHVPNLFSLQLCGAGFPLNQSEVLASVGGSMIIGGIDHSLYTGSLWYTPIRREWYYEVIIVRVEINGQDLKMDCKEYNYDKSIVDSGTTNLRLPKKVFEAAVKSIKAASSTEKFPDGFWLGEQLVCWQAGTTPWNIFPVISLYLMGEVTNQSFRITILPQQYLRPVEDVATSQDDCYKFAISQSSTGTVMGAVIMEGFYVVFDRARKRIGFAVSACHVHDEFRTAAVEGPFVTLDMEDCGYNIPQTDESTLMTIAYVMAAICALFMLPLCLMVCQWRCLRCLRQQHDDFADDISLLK

Row | Structure (SMILES) | Activity [1] | inhibition (Beta-secretase 1 [2]) | IC50 (Beta-secretase 1 [3]) [µM]
1 | N=C(N)N/N=C(/C=C/c1ccccc1)c1cccc(O)c1 | Non-toxic |  | 
2 | CN(C)c1ccc(/C=C/C(=N/NC(=N)N)c2ccc([N+](=O)[O-])cc2)cc1 | Non-toxic | 23.9% | 
3 | COc1ccc(/C=C/C(=N/NC(=N)N)c2ccccc2)cc1OC | Non-toxic | 42.1% | 
4 | COc1ccc(/C=C/C(=N/NC(=N)N)c2ccc([N+](=O)[O-])cc2)cc1OC | Non-toxic | 61.2% | 
5 | N=C(N)N/N=C(/C=C/c1cccc([N+](=O)[O-])c1)c1ccc(Cl)cc1Cl | Non-toxic | 5.4% | 
6 | COc1ccc(C(/C=C/c2cccc([N+](=O)[O-])c2)=N\NC(=N)N)cc1 | Non-toxic | 11% | 
7 | CN(C)c1ccc(/C=C/C(=N/NC(=N)N)c2cccc([N+](=O)[O-])c2)cc1 | Non-toxic | 28% | 
8 | COc1ccc(/C=C/C(=N/NC(=N)N)c2cccc(Br)c2)cc1OC | Non-toxic | 25.9% | 
9 | N=C(N)N/N=C(/C=C/c1ccccc1)c1ccccc1 | Non-toxic | 10.8% | 
10 | N=C(N)N/N=C(/C=C/c1ccccc1)c1ccc(Cl)cc1 | Non-toxic | 18% | 
11 | N=C(N)N/N=C(/C=C/c1cccc([N+](=O)[O-])c1)c1cccc(Br)c1 | Non-toxic | 10.8% | 
12 | N=C(N)N/N=C(/C=C/c1cccc([N+](=O)[O-])c1)c1ccccc1 | Non-toxic | 47.9% | 
13 | COc1ccc(/C=C/C(=N/NC(=N)N)c2cccc([N+](=O)[O-])c2)cc1OC | Non-toxic | 45.8% | 
14 | Cc1ccc(C(/C=C/c2ccc(N(C)C)cc2)=N\NC(=N)N)cc1 | Non-toxic | 10.8% | 
15 | N=C(N)N/N=C(/C=C/c1ccccc1)c1cccc([N+](=O)[O-])c1 | Non-toxic | 23.4% | 
16 | COc1ccc(/C=C/C(=N/NC(=N)N)c2ccc(Cl)cc2)cc1OC | Non-toxic | 78.2% | 6.42
17 | COc1ccc(C(/C=C/c2cc(OC)ccc2OC)=N\NC(=N)N)cc1 | Non-toxic | 10.3% | 
18 | COc1ccc(OC)c(/C=C/C(=N/NC(=N)N)c2ccccc2)c1 | Non-toxic | 32.6% | 
19 | COc1ccc(/C=C/C(=N/NC(=N)N)c2ccc(Cl)cc2Cl)cc1OC | Non-toxic | 21.8% | 
20 | N=C(N)N/N=C(/C=C/c1ccccc1)c1ccc([N+](=O)[O-])cc1 | Non-toxic | 13.5% | 
21 | CN(C)c1ccc(/C=C/C(=N/NC(=N)N)c2ccccc2)cc1 | Non-toxic | inactive | 
22 | COc1ccc(OC)c(/C=C/C(=N/NC(=N)N)c2cccc(Br)c2)c1 | Non-toxic | 23.9% | 
23 | N=C(N)N/N=C(/C=C/c1cccc([N+](=O)[O-])c1)c1ccc([N+](=O)[O-])cc1 | Non-toxic | 62.1% | 

From ChEMBL document CHEMBL3751780, “Rational design, synthesis and in vitro evaluation of allylidene hydrazinecarboximidamide derivatives as BACE-1 inhibitors” (Bioorg Med Chem Lett, 2016)
